Reference: ChEMBL document CHEMBL1143310, “Design, synthesis, and biological evaluation of fluorinated analogues of salicylihalamide” (J Med Chem, 2009)
Activity calls are given as the source filed them. No cut-off for these calls is given here.

What was measured:
[1] = Inhibition of proton transport activity of V-ATPase in pig adrenal chromaffin granule membrane by fluorescent quenching measurement; parameters: species or system Sus scrofa
In short: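 Porcine adrenal chromaffin granule membranes (50 µg protein) in 0.3 M sucrose, 40 mM KCl, 5 mM tricine, pH 8.0, with ACMA and valinomycin, preincubated 10 min at 37 °C. Compound added in DMSO (0.1% final), 3 min at 37 °C. MgATP added for 2 min, then FCCP. ACMA fluorescence quenching read. Activity taken as % of DMSO control, in triplicate with SD. IC50 derived graphically from log-concentration plots.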

[2] = Cytotoxicity against african green monkey COS7 cells at 1 uM after 5 hrs by trypan blue exclusion test; format: cell-based; conditions: chlorocebus aethiops, cos-7, 5 h
In short: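 COS-7 cells were cultured on poly-L-lysine coverslips and exposed to compound at 1 µM final for 5 h at 37 °C. Intact or treated cells were soaked in PBS with 0.3% trypan blue. Viability was judged by dye exclusion under bright-field and phase-contrast microscopy.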

[3] = test system: COS-7; assay: Inhibition of V-ATPase activity in african green monkey COS7 cells assessed as increase in luminal pH of lysosomes at 1 uM after 5 hrs by fluorescent microscopy; format: cell-based; conditions: Chlorocebus aethiops
In short: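 COS-7 cells grown in DMEM with 10% FCS at 37 °C in 5% CO2 on poly-L-lysine coverslips overnight. Compound added at 1 µM final for 5 h at 37 °C. Cells then loaded 1 min with LysoSensor Green DND-189 (1 µM final) and washed with HBSS. Lysosomal fluorescence imaged by microscopy with a cooled CCD camera. Duplicate experiments.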

[4] = Cytotoxicity against human melanoma cells; format: functional; conditions: Melanoma cell
[5] = Inhibition of V-ATPase activity in bovine […] chromaffin granule membrane; parameters: species or system Bos taurus
[6] = Cytotoxicity against human NCI60 cells; format: functional

Compound | IC50 [1] [nM] | Activity [2] | Activity [3] | GI50 [4] [nM] | IC50 [5] [nM] | GI50 [6] [nM]
CC/C=C\C=C/C(=O)N/C=C\C[C@H]1C[C@@H](O)[C@@H](C)C/C=C/Cc2cccc(O)c2C(=O)O1 [SALICYLIHALAMIDE B] | 30 | Non-toxic | Active | – | – | –
CC/C=C\C=C/C(=O)N/C=C/C[C@H]1C[C@@H](O)[C@@H](C)C/C=C/Cc2ccc(F)c(O)c2C(=O)O1 [4-19F-SALICYLIHALAMIDE A] | 2 | – | Active | – | – | –
CC/C=C\C=C/C(=O)N/C=C\C[C@H]1C[C@@H](O)[C@@H](C)C/C=C/Cc2ccc(F)c(O)c2C(=O)O1 [4-19F-SALICYLIHALAMIDE B] | 10 | – | Active | – | – | –
CC/C=C\C=C/C(=O)N/C=C/C[C@H]1C[C@@H](O)[C@@H](C)C/C=C/Cc2cccc(O)c2C(=O)O1 [SALICYLIHALAMIDE A] | < 1 | Non-toxic | Active | 7 | 1 | 15
